Experimental data reported in ChEMBL document CHEMBL3774342, “Indole Based Weapons to Fight Antibiotic Resistance: A Structure-Activity Relationship Study” (J Med Chem, 2016).
Values after ≈ are worked out from the molar mass of the structure shown. Active and inactive are the calls of the source. No cut-off for these calls is given here.

What was measured:
[1] = biological target: T1, Quinolone resistance protein NorA (Staphylococcus aureus) (UniProt P0A0J7); assay: Inhibition of NorA efflux pump in Staphylococcus aureus 1199B assessed as reduction in EtBr efflux at 50 uM incubated for 20 mins measured for 5 mins by real-time fluorometric analysis
T1 sequence (whole entry): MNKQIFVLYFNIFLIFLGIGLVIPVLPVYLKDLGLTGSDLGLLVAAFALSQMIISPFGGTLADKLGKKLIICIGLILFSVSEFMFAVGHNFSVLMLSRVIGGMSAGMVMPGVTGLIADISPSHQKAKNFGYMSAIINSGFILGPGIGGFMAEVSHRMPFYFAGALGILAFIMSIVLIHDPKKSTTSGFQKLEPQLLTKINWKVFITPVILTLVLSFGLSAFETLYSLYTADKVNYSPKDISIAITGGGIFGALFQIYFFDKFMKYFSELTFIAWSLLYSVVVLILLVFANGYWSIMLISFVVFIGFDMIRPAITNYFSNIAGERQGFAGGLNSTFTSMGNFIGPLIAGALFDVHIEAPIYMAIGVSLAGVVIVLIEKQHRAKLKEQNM
Procedure, shortened: (§1)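 SA-1199B (norA-overexpressing) grown overnight in cation-supplemented Mueller-Hinton broth, diluted 25-fold and grown at 35 °C to OD600 0.7–0.8. Loaded with EtBr 25 µM plus CCCP 100 µM (final), then resuspended in fresh broth. Fluorescence read at ex 485/em 645 nm for 5 min, ± compound. Efflux inhibition in % relative to untreated cells; screened at 50 µM. IC50 from concentration series; triplicate, two technical replicates each.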

Staphylococcus aureus [2] = assay: Antimicrobial activity against Staphylococcus aureus 1199B by microdilution method; assay type: functional
Procedure, shortened: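 MIC by broth microdilution following CLSI guidelines against S. aureus SA-1199B, a strain that overexpresses norA. Run on compounds giving at least 80% EtBr efflux inhibition and on selected weaker ones.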

[3] = Metabolic stability in human liver microsomes assessed as compound remaining after at 10 uM preincubated for 5 mins followed by NADPH addition measured after 30 mins by HPLC-MS/MS analysis; assay type: ADME; conditions: read-out: Stability
Procedure, shortened: (§2)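 Human liver microsomes at 0.5 mg protein/ml in 100 mM potassium phosphate pH 7.4. Substrate at 10 µM final, pre-incubated 5 min at 37 °C with shaking, then started with 1 mM NADPH. Quenched at 0 and 30 min with cold acetonitrile containing labetalol internal standard. Spun 12000 g, 5 min, 4 °C; supernatant analysed by UHPLC C18 HPLC-MS/MS.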

Staphylococcus aureus [4] = assay: Inhibition of NorA efflux pump A116E GrlA mutant in Staphylococcus aureus 1199B assessed as potentiation of ciprofloxacin-mediated antibacterial activity at 3.13 ug/ml relative to control
[5] = biological target: T1, Quinolone resistance protein NorA (Staphylococcus aureus); assay: Inhibition of NorA efflux pump in Staphylococcus aureus 1199 assessed as potentiation of ciprofloxacin-mediated antibacterial activity
[6] = biological target: T2, Quinolone resistance protein NorA (Staphylococcus aureus, UniProt P0A0J7); assay: Inhibition of NorA efflux pump in Staphylococcus aureus 1199B assessed as reduction in EtBr efflux incubated for 20 mins measured for 5 mins by real-time fluorometric analysis; procedure, shortened: as §1
T2 sequence (P0A0J7 whole entry): T1 sequence (whole entry)

Liver microsome [7] = assay: Drug metabolism in human liver microsomes assessed as ethyl 5-(3-aminopropoxy)-2-methyl-1H-indole-3-carboxylate formation at 10 uM preincubated for 5 mins followed by NADPH addition measured after 30 mins by HPLC-MS/MS analysis; assay type: ADME; conditions: 0.5 h; procedure, shortened: as §2
Liver microsome [8] = assay: Drug metabolism in human liver microsomes assessed as 5-(3-aminopropoxy)-1-benzyl-2-methyl-1H-indole-3-carboxylic acid formation at 10 uM preincubated for 5 mins followed by NADPH addition measured after 30 mins by HPLC-MS/MS analysis; assay type: ADME; conditions: 0.5 h; procedure, shortened: as §2
[9] = Solubility of the compound in D2O solution at 25 degC by 1H NMR analysis; assay type: physicochemical
Procedure, shortened: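 1H NMR in D2O at 25 °C with TSP internal standard, following a literature procedure.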

Liver microsome [10] = assay: Drug level in human liver microsomes treated with Ethyl 1-Benzyl-2-methyl-5-(2-(piperazin-1-yl)ethoxy)-1H-indole-3-carboxylate at 10 uM preincubated for 5 mins followed by NADPH addition measured after 30 mins by HPLC-MS/MS analysis; assay type: ADME; conditions: 0.5 h; procedure, shortened: as §2
Liver microsome [11] = assay: Drug level in human liver microsomes treated with Ethyl 1-benzyl-2-methyl-5-(3-(piperidin-1-yl)propoxy)-1H-indole-3-carboxylate at 10 uM preincubated for 5 mins followed by NADPH addition measured after 30 mins by HPLC-MS/MS analysis; assay type: ADME; conditions: 0.5 h; procedure, shortened: as §2
Liver microsome [12] = assay: Drug level in human liver microsomes treated with Ethyl 5-(3-Aminopropoxy)-1-benzyl-2-methyl-(1H)-indole-3-carboxylate at 10 uM preincubated for 5 mins followed by NADPH addition measured after 30 mins by HPLC-MS/MS analysis; assay type: ADME; conditions: 0.5 h; procedure, shortened: as §2
Liver microsome [13] = assay: Drug metabolism in human liver microsomes assessed as ethyl 2-Methyl-5-(3-(piperidin-1-yl)propoxy)-1H-indole-3-carboxylate formation at 10 uM preincubated for 5 mins followed by NADPH addition measured after 30 mins by HPLC-MS/MS analysis; assay type: ADME; conditions: 0.5 h; procedure, shortened: as §2
Liver microsome [14] = assay: Drug metabolism in human liver microsomes assessed as 1-Benzyl-2-methyl-5-(3-(piperidin-1-yl)propoxy)-1H-indole-3-carboxylic acid formation at 10 uM preincubated for 5 mins followed by NADPH addition measured after 30 mins by HPLC-MS/MS analysis; assay type: ADME; conditions: 0.5 h; procedure, shortened: as §2
Liver microsome [15] = assay: Drug metabolism in human liver microsomes assessed as N-dealkylated M-68 formation at 10 uM preincubated for 5 mins followed by NADPH addition measured after 30 mins by HPLC-MS/MS analysis; assay type: ADME; conditions: 0.5 h; procedure, shortened: as §2
Liver microsome [16] = assay: Drug metabolism in human liver microsomes assessed as N-dealkylated M-90 formation at 10 uM preincubated for 5 mins followed by NADPH addition measured after 30 mins by HPLC-MS/MS analysis; assay type: ADME; conditions: 0.5 h; procedure, shortened: as §2
[17] = biological target: T1, Quinolone resistance protein NorA (Staphylococcus aureus); assay: Inhibition of NorA efflux pump in Staphylococcus aureus assessed as potentiation of ciprofloxacin-mediated antibacterial activity at 1.5 ug/ml relative to control
Liver microsome [18] = assay: Drug metabolism in human liver microsomes assessed as ethyl 1-(2-hydroxybenzyl)-2-methyl-5-(3-(piperidin-1-yl)propoxy)-1H-indole-3-carboxylate formation at 10 uM preincubated for 5 mins followed by NADPH addition measured after 30 mins by HPLC-MS/MS analysis; assay type: ADME; conditions: 0.5 h; procedure, shortened: as §2
Liver microsome [19] = assay: Drug metabolism in human liver microsomes assessed as ethyl 2-methyl-5-(2-(piperazin-1-yl)ethoxy)-1H-indole-3-carboxylate formation at 10 uM preincubated for 5 mins followed by NADPH addition measured after 30 mins by HPLC-MS/MS analysis; assay type: ADME; conditions: 0.5 h; procedure, shortened: as §2
Liver microsome [20] = assay: Drug metabolism in human liver microsomes assessed as 1-benzyl-2-methyl-5-(2-(piperazin-1-yl)ethoxy)-1H-indole-3-carboxylic acid formation at 10 uM preincubated for 5 mins followed by NADPH addition measured after 30 mins by HPLC-MS/MS analysis; assay type: ADME; conditions: 0.5 h; procedure, shortened: as §2
Liver microsome [21] = assay: Drug level in human liver microsomes treated with Ethyl 1-(2-Methoxybenzyl)-2-methyl-5-(3-(piperidin-1-yl)-propoxy)-1H-indole-3-carboxylate at 10 uM preincubated for 5 mins followed by NADPH addition measured after 30 mins by HPLC-MS/MS analysis; assay type: ADME; conditions: 0.5 h; procedure, shortened: as §2
Liver microsome [22] = assay: Drug metabolism in human liver microsomes assessed as ethyl 2-methyl-5-(3-(piperazin-1-yl)propoxy)-1H-indole-3-carboxylate formation at 10 uM preincubated for 5 mins followed by NADPH addition measured after 30 mins by HPLC-MS/MS analysis; assay type: ADME; conditions: 0.5 h; procedure, shortened: as §2
Liver microsome [23] = assay: Drug metabolism in human liver microsomes assessed as 1-benzyl-2-methyl-5-(3-(piperazin-1-yl)propoxy)-1H-indole-3-carboxylic acid formation at 10 uM preincubated for 5 mins followed by NADPH addition measured after 30 mins by HPLC-MS/MS analysis; assay type: ADME; conditions: 0.5 h; procedure, shortened: as §2

| Structure (SMILES) | inhibition [1] [%] | MIC (Staphylococcus aureus [2]) [µg/mL] | remaining at 0.5 h, 10 µM [3] [%] | IC50 [6] [µM] | solubility [9] [µM] | other results |
| --- | --- | --- | --- | --- | --- | --- |
| CCOC(=O)c1c(C)n(Cc2ccccc2)c2ccc(OCCCN)cc12 | 100 | > 100 | 87 | 12.5 | 17 (≈ 6.23 µg/mL) | fold change (FC) (Staphylococcus aureus [4]): 4; inhibition [5]: inactive; Drug metabolism (Liver microsome [7]): metabolite_detected; Drug metabolism (Liver microsome [8]): metabolite_detected |
| CCOC(=O)c1c(C)[nH]c2ccc(OCCN3CCNCC3)cc12 |  |  |  |  |  | Drug metabolism (Liver microsome [10]): metabolite_detected |
| Cc1c(C(=O)O)c2cc(OCCCN3CCCCC3)ccc2n1Cc1ccccc1 | 0 |  |  |  |  | Drug metabolism (Liver microsome [11]): metabolite_detected |
| Cc1c(C(=O)O)c2cc(OCCCN)ccc2n1Cc1ccccc1 |  |  |  |  |  | Drug metabolism (Liver microsome [12]): metabolite_detected |
| CCOC(=O)c1c(C)n(Cc2ccccc2)c2ccc(OCCCN3CCCCC3)cc12 | 98.5 | > 100 | 76 | 6 | 23 (≈ 10 µg/mL) | Drug metabolism (Liver microsome [13]): metabolite_detected; Drug metabolism (Liver microsome [14]): metabolite_detected |
| CCOC(=O)c1c(C)n(Cc2ccccc2)c2ccc(OCC(F)CN3CCCCC3)cc12 (centres undefined) | 96.7 | > 100 | 52 | 5.1 | 20 (≈ 9.05 µg/mL) | Drug metabolism (Liver microsome [15]): metabolite_detected; Drug metabolism (Liver microsome [16]): metabolite_detected |
| CCOC(=O)c1c(C)[nH]c2ccc(OCCCN)cc12 |  |  |  |  |  | Drug metabolism (Liver microsome [12]): metabolite_detected |
| O=[N+]([O-])c1ccc2[nH]c(-c3ccccc3)cc2c1 |  |  |  |  |  | fold change (FC) [17]: 4 |
| CCOC(=O)c1c(C)n(Cc2ccccc2OC)c2ccc(OCCCN3CCCCC3)cc12 | 87.9 | > 100 | 66 | 5 | 25 (≈ 11.6 µg/mL) | Drug metabolism (Liver microsome [13]): metabolite_detected; Drug metabolism (Liver microsome [18]): metabolite_detected |
| CCOC(=O)c1c(C)n(Cc2ccccc2)c2ccc(OCCN3CCNCC3)cc12 | 99.2 | > 100 | 72 | 15.5 | 190 (≈ 80.1 µg/mL) | Drug metabolism (Liver microsome [19]): metabolite_detected; Drug metabolism (Liver microsome [20]): metabolite_detected; fold change (FC) (Staphylococcus aureus [4]): 4; inhibition [5]: inactive |
| CCOC(=O)c1c(C)[nH]c2ccc(OCCCN3CCCCC3)cc12 | 34.2 |  |  |  |  | Drug metabolism (Liver microsome [11]): metabolite_detected; Drug metabolism (Liver microsome [21]): metabolite_detected |
| Cc1c(C(=O)O)c2cc(OCCN3CCNCC3)ccc2n1Cc1ccccc1 |  |  |  |  |  | Drug metabolism (Liver microsome [10]): metabolite_detected |
| CCOC(=O)c1c(C)n(Cc2ccccc2)c2ccc(OCCCN3CCNCC3)cc12 | 100 | 100 (≈ 230 µM) | 82 | 12.5 | 20 (≈ 8.71 µg/mL) | fold change (FC) (Staphylococcus aureus [4]): 4; inhibition [5]: inactive; Drug metabolism (Liver microsome [22]): metabolite_detected; Drug metabolism (Liver microsome [23]): metabolite_detected |
| CCOC(=O)c1c(C)n(Cc2ccccc2O)c2ccc(OCCCN3CCCCC3)cc12 |  |  |  |  |  | Drug metabolism (Liver microsome [21]): metabolite_detected |
